Measurements as given in ChEMBL document CHEMBL1148054, “Chemical and bioactive constituents from Zanthoxylum simulans” (J Nat Prod, 1994).
Activity calls are given as the source filed them. The calls are words filed in the database; no cut-off is given here.

Columns and labels:
Type in all cases: functional
[1] = test system: Platelet; assay: Antiplatelet activity against rabbit platelet assessed as inhibition of arachidonic acid-induced platelet aggregation at 100 ug/ml; conditions: Oryctolagus cuniculus
[2] = test system: Platelet; assay: Antiplatelet activity against rabbit platelet assessed as inhibition of collagen-induced platelet aggregation at 100 ug/ml; conditions: Oryctolagus cuniculus
[3] = test system: Platelet; assay: Antiplatelet activity against rabbit platelet assessed as inhibition of platelet activating factor-induced platelet aggregation at 100 ug/ml; conditions: Oryctolagus cuniculus
[4] = test system: HL-60; assay: Induction of cell differentiation in human HL60 cells assessed as alpha naphthyl esterase activity at 0.0001 uM after 4 days
How it was run: (§1)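 HL-60 cells in RPMI 1640 with 5% heat-inactivated calf serum at 37° under 5% CO2. Log-phase cells diluted to 1.2×10^5 cells/ml and preincubated 18 h, then samples added in DMSO (final 0.1%, DMSO controls). Cells scored after 4 days.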

[5] = test system: HL-60; assay: Induction of cell differentiation in human HL60 cells assessed as alpha naphthyl esterase activity at 0.001 uM after 4 days; how it was run: as §1
[6] = test system: HL-60; assay: Induction of cell differentiation in human HL60 cells assessed as alpha naphthyl esterase activity at 0.01 uM after 4 days; how it was run: as §1
[7] = test system: HL-60; assay: Induction of cell differentiation in human HL60 cells assessed as alpha naphthyl esterase activity at 0.1 uM after 4 days; how it was run: as §1
[8] = test system: HL-60; assay: Induction of cell differentiation in human HL60 cells assessed as alpha naphthyl esterase activity at 1 uM after 4 days; how it was run: as §1
[9] = test system: HL-60; assay: Induction of terminal cell differentiation in human HL60 cells at 0.0001 uM after 4 days by NBT reduction assay
How it was run: (§2)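 Log-phase HL-60 cells (RPMI 1640, 5% heat-inactivated calf serum, 37°, 5% CO2) were diluted to 1.2×10^5 cells/ml, preincubated 18 h, then treated 4 days with samples in DMSO (final 0.1%; DMSO controls). 10^6 cells were mixed 1:1 with fresh PBS holding 2 mg/ml NBT and 5 μg/ml TPA, 1 h at 37°. Formazan-positive cells were counted microscopically as % NBT-positive.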

[10] = test system: HL-60; assay: Induction of terminal cell differentiation in human HL60 cells at 0.001 uM after 4 days by NBT reduction assay; how it was run: as §2
[11] = test system: HL-60; assay: Induction of terminal cell differentiation in human HL60 cells at 0.01 uM after 4 days by NBT reduction assay; how it was run: as §2
[12] = test system: HL-60; assay: Induction of terminal cell differentiation in human HL60 cells at 0.1 uM after 4 days by NBT reduction assay; how it was run: as §2
[13] = test system: HL-60; assay: Induction of terminal cell differentiation in human HL60 cells at 1 uM after 4 days by NBT reduction assay; how it was run: as §2
[14] = test system: HL-60; assay: Induction of terminal cell differentiation in human HL60 cells assessed as inhibition of [3H]thymidine incorporation at 0.1 uM after 4 days; parameters: scale not given: the % may be the effect or the level left
How it was run: (§3)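 HL-60 cells were kept in RPMI 1640 with 5% heat-inactivated calf serum and penicillin/streptomycin at 37° under 5% CO2. Log-phase cells were diluted to 1.2×10^5 cells/ml and preincubated 18 h. Samples were added in DMSO (final 0.1%; vehicle controls matched) for 4 days. Aliquots then got 0.5 μCi/ml [3H]thymidine for 16 h more, were harvested and scintillation-counted. % incorporation per 10^6 cells = sample DPM / DMSO-control DPM.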

[15] = test system: HL-60; assay: Induction of terminal cell differentiation in human HL60 cells assessed as inhibition of [3H]thymidine incorporation at 0.01 uM after 4 days; parameters: scale not given: the % may be the effect or the level left; how it was run: as §3
[16] = test system: HL-60; assay: Induction of terminal cell differentiation in human HL60 cells assessed as inhibition of [3H]thymidine incorporation at 0.001 uM after 4 days; parameters: scale not given: the % may be the effect or the level left; how it was run: as §3
[17] = test system: HL-60; assay: Induction of terminal cell differentiation in human HL60 cells assessed as inhibition of [3H]thymidine incorporation at 0.0001 uM after 4 days; parameters: scale not given: the % may be the effect or the level left
How it was run: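 After 4-day sample treatment, 100 μl of HL-60 cells pulsed with 0.5 μCi/ml [3H]thymidine (65 Ci/mmol) for 16 h. Cells harvested and counted by liquid scintillation. Incorporation per 10^6 cells given as sample DPM divided by DMSO-control DPM.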

[18] = test system: HL-60; assay: Induction of terminal cell differentiation in human HL60 cells assessed as inhibition of [3H]thymidine incorporation at 1 uM after 4 days; parameters: scale not given: the % may be the effect or the level left; how it was run: as §3
[19] = test system: HL-60; assay: Induction of terminal cell differentiation in human HL60 cells assessed as naphthol AS-D chloroacetate esterase activity at 1 uM after 4 days
How it was run: (§4)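 HL-60 cells were grown in RPMI 1640 with 5% heat-inactivated calf serum at 37°, 5% CO2. They were diluted to 1.2×10^5 cells/ml, preincubated 18 h, then exposed 4 days to DMSO-dissolved samples (final DMSO 0.1%, matched vehicle controls). Specific esterase (naphthol AS-D chloroacetate) was scored cytochemically with a commercial kit as the percentage of differentiated cells.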

[20] = test system: HL-60; assay: Induction of terminal cell differentiation in human HL60 cells assessed as naphthol AS-D chloroacetate esterase activity at 0.1 uM after 4 days; how it was run: as §4
[21] = test system: HL-60; assay: Induction of terminal cell differentiation in human HL60 cells assessed as naphthol AS-D chloroacetate esterase activity at 0.01 uM after 4 days; how it was run: as §4
[22] = test system: HL-60; assay: Induction of terminal cell differentiation in human HL60 cells assessed as naphthol AS-D chloroacetate esterase activity at 0.001 uM after 4 days; how it was run: as §4
[23] = test system: HL-60; assay: Induction of terminal cell differentiation in human HL60 cells assessed as naphthol AS-D chloroacetate esterase activity at 0.0001 uM after 4 days; how it was run: as §4
[24] = test system: HL-60; assay: Induction of terminal cell differentiation in human HL60 cells assessed as cell viability at 1 uM by trypan blue exclusion method; conditions: read-out: Activity
How it was run: (§5)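 HL-60 cells preincubated 18 h at 1.2×10^5 cells/ml, then exposed 4 days to samples in DMSO (final 0.1%). Viability by trypan blue exclusion: viable/(viable+dead)×100. Cell counts also taken after 4 days.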

[25] = test system: HL-60; assay: Induction of terminal cell differentiation in human HL60 cells assessed as cell viability at 0.1 uM by trypan blue exclusion method; conditions: read-out: Activity; how it was run: as §5
[26] = test system: HL-60; assay: Induction of terminal cell differentiation in human HL60 cells assessed as cell viability at 0.01 uM by trypan blue exclusion method; conditions: read-out: Activity; how it was run: as §5
[27] = test system: HL-60; assay: Induction of terminal cell differentiation in human HL60 cells assessed as cell viability at 0.001 uM by trypan blue exclusion method; conditions: read-out: Activity; how it was run: as §5
[28] = test system: HL-60; assay: Induction of terminal cell differentiation in human HL60 cells assessed as cell viability at 0.0001 uM by trypan blue exclusion method; conditions: read-out: Activity; how it was run: as §5

For `Oc1cnc2c(ccc3cc4c(cc32)OCO4)c1`, the Activity [1] was “inactive”, the Activity [2] was “inactive” and the Activity [3] was “inactive”.
`C=C1/C(=C\C=C2/CCC[C@]3(C)[C@@H]([C@H](C)CCCC(C)(C)O)CC[C@@H]23)C[C@@H](O)C[C@@H]1O` [CALCITRIOL] was tested, and the Activity [4] was 2.5%, the Activity [5] was 14% and the Activity [6] was 68%. The Activity [7] was 90.1%, the Activity [8] was 95.3% and the Activity [9] was 8.8%. For the same compound, the Activity [10] was 28.5%, the Activity [11] was 73.3% and the Activity [12] was 80%. For the same compound, the Activity [13] was 90.5%, the Activity [14] was 92% and the Activity [15] was 58.3%. It also gave an Activity [16] of 32.3%, an Activity [17] of 6% and an Activity [18] of 95.3%. For the same compound, the Activity [19] was 2%, the Activity [20] was 2% and the Activity [21] was 4%. It also gave an Activity [22] of 4.6%, an Activity [23] of 5% and a viability at 1 µM [24] of 92%. It also gave a viability at 0.1 µM [25] of 95%, a viability at 0.01 µM [26] of 97% and a viability at 0.001 µM [27] of 99%. It also gave a viability at 0.0001 µM [28] of 98%.
